What was measured:
Conditions in all cases: stereoisomer not certain
OR6C76 (Homo sapiens) = OR6C76 (Homo sapiens) (UniProt A6NM76)
Method in brief: (§1)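 Assay methods differ from source to source, frequently being transient luciferase assays in mammalian cell lines. For each receptor–molecule pair, the label responsive (active) applies when the original authors judged the measured signal statistically different from baseline, and non-responsive (inactive) applies otherwise.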

OR6F1 (Homo sapiens) = OR6F1 (Homo sapiens) (UniProt Q8NGZ6)
Method in brief: as §1

OR6J1 (Homo sapiens) [1] = biological target: OR6J1 (Homo sapiens) (UniProt Q8NGC5)
Method in brief: as §1
Target sequence in this assay (Q8NGC5 whole entry): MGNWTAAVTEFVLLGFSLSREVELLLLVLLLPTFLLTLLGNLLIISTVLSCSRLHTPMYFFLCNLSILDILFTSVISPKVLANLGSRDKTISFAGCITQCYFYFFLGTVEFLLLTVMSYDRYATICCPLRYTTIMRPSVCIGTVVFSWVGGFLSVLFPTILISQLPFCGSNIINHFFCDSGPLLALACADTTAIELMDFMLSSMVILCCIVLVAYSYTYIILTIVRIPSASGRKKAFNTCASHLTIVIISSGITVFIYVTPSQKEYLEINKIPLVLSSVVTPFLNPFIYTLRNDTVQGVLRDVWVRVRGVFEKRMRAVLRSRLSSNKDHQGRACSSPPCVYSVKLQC

OR6K2 (Homo sapiens) = OR6K2 (Homo sapiens) (UniProt Q8NGY2)
Method in brief: as §1

OR6K3 = system: OR6K3
Method in brief: as §1

OR6K6 (Homo sapiens) = OR6K6 (Homo sapiens) (UniProt Q8NGW6)
Method in brief: as §1

OR6M1 (Homo sapiens) = OR6M1 (Homo sapiens) (UniProt Q8NGM8)
Method in brief: as §1

OR6M1 R224C = system: OR6M1 R224C
Method in brief: as §1

OR6M1 T276K = system: OR6M1 T276K
Method in brief: as §1

OR6N1 (Homo sapiens) = OR6N1 (Homo sapiens) (UniProt Q8NGY5)
Method in brief: as §1

OR6N2 (Homo sapiens) = OR6N2 (Homo sapiens) (UniProt Q8NGY6)
Method in brief: as §1

OR6P1 (Homo sapiens) = biological target: T1, OR6P1 (Homo sapiens) (UniProt Q8NGX9)
T1 sequence (whole entry): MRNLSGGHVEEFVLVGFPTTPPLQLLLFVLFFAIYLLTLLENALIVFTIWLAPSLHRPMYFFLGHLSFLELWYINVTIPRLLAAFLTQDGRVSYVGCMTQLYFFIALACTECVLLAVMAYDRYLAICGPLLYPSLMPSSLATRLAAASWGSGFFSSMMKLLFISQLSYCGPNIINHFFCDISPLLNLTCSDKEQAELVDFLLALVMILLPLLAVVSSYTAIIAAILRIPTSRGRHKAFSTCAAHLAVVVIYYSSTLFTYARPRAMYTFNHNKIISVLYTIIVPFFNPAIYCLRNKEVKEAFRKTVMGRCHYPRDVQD
Method in brief: as §1

OR6Q1 (Homo sapiens) = OR6Q1 (Homo sapiens) (UniProt Q8NGQ2)
Method in brief: as §1

OR6S1 (Homo sapiens) = OR6S1 (Homo sapiens) (UniProt Q8NH40)
Method in brief: as §1

OR6S1 T42I V156I = system: OR6S1 T42I V156I
Method in brief: as §1

OR6T1 (Homo sapiens) = OR6T1 (Homo sapiens) (UniProt Q8NGN1)
Method in brief: as §1

OR6T1 N2D = system: OR6T1 N2D
Method in brief: as §1

OR6V1 (Homo sapiens) = OR6V1 (Homo sapiens) (UniProt Q8N148)
Method in brief: as §1

OR6J1 (Homo sapiens) [2] = biological target: OR6J1 (Homo sapiens) (UniProt Q8NGC5); remark: listed apart in the source
Method in brief: as §1
Target sequence in this assay (Q8NGC5 whole entry S250P): as the sequence (Q8NGC5 whole entry) above, with S250P counted along it

OR6K3 (Homo sapiens) = OR6K3 (Homo sapiens) (UniProt Q8NGY3)
Method in brief: as §1

Sequence of OR6F1 (Homo sapiens) (Q8NGZ6 whole entry): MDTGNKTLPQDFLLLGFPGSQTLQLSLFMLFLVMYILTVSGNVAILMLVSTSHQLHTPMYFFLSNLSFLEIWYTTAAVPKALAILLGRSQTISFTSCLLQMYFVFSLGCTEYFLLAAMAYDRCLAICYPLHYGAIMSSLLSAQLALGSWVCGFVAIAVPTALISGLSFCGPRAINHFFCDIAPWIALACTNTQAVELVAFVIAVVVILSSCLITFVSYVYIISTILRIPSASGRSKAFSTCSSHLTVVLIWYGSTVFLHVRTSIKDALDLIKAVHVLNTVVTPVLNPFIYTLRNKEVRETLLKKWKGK
Sequence of OR6N1 (Homo sapiens) (Q8NGY5 whole entry): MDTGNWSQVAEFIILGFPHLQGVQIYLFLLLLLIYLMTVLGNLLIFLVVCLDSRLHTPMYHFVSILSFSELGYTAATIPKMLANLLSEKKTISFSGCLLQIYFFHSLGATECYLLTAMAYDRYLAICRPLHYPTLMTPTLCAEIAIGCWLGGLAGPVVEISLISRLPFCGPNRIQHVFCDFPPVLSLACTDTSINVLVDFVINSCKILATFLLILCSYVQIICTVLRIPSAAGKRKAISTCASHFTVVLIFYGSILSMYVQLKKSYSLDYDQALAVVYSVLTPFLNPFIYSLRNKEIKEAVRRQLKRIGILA
Sequence of OR6S1 (Homo sapiens) (Q8NH40 whole entry): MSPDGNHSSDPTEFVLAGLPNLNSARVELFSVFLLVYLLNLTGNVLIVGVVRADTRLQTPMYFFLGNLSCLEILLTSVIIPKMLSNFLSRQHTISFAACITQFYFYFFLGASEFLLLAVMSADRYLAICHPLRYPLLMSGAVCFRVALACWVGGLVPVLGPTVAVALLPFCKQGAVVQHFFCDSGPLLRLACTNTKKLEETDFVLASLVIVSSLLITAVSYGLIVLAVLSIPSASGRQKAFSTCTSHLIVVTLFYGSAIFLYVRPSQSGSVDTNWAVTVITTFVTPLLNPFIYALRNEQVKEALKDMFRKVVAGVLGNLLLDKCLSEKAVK
Sequence of OR6V1 (Homo sapiens) (Q8N148 whole entry): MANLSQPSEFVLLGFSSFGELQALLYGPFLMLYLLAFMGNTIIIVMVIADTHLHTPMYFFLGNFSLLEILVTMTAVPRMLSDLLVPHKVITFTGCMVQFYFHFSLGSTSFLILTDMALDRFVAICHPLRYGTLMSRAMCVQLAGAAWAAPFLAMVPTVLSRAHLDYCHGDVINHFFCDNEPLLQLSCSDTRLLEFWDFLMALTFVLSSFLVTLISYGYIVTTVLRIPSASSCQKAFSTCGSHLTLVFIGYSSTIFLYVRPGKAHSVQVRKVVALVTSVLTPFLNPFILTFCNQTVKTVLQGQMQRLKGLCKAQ
Sequence of OR6M1 (Homo sapiens) (Q8NGM8 whole entry): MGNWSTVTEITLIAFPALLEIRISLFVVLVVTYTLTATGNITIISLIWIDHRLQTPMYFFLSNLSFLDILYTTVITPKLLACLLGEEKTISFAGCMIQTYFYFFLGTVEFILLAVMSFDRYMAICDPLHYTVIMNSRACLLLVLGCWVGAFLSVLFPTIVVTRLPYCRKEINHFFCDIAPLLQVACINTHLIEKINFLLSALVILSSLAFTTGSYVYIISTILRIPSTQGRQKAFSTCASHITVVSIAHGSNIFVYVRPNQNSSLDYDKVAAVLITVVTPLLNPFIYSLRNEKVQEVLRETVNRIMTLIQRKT
Sequence of OR6Q1 (Homo sapiens) (Q8NGQ2 whole entry): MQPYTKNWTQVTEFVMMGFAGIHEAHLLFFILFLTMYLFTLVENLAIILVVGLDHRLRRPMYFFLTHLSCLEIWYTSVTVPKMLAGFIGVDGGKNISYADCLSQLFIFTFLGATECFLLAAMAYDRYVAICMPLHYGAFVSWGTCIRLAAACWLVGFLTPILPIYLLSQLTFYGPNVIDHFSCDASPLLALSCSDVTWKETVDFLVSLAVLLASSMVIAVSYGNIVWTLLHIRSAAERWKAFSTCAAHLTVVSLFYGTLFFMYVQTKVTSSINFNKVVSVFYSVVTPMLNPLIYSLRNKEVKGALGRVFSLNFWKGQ
Sequence of OR6N2 (Homo sapiens) (Q8NGY6 whole entry): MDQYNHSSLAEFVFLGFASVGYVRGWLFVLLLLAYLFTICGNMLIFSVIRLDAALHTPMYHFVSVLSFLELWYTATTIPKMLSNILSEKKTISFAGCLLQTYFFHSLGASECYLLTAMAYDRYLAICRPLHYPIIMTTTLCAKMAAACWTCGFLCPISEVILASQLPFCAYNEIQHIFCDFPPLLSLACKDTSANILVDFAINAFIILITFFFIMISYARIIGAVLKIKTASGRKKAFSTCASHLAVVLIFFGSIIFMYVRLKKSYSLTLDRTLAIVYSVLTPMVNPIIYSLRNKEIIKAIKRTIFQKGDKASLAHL
Sequence of OR6C76 (Homo sapiens) (A6NM76 whole entry): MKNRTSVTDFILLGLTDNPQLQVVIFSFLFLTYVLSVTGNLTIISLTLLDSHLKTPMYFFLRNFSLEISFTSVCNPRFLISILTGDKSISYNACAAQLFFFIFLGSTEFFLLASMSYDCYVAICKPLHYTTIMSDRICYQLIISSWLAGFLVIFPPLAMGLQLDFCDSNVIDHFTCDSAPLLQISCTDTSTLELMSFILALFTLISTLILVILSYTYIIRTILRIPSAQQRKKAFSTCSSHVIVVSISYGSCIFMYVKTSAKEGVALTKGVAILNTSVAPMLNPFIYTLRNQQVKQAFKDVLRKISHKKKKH
Sequence of OR6T1 (Homo sapiens) (Q8NGN1 whole entry): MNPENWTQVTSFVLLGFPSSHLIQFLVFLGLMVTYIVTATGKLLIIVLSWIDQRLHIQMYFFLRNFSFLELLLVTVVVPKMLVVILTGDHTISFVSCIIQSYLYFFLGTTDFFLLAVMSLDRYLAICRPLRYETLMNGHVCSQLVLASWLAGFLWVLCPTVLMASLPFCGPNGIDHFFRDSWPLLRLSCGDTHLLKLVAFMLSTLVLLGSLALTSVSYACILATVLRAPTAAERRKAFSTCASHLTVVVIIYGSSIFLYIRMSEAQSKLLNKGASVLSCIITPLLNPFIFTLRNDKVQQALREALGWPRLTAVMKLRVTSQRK
Sequence of OR6K2 (Homo sapiens) (Q8NGY2 whole entry): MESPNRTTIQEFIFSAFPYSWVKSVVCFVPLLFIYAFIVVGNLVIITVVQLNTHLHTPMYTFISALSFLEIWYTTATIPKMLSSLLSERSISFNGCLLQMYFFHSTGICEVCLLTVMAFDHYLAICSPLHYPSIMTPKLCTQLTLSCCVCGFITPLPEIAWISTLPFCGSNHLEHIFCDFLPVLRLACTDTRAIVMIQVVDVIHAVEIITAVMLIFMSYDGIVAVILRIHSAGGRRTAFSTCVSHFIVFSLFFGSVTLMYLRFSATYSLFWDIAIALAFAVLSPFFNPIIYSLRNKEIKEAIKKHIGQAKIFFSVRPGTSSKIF
Sequence of OR6K6 (Homo sapiens) (Q8NGW6 whole entry): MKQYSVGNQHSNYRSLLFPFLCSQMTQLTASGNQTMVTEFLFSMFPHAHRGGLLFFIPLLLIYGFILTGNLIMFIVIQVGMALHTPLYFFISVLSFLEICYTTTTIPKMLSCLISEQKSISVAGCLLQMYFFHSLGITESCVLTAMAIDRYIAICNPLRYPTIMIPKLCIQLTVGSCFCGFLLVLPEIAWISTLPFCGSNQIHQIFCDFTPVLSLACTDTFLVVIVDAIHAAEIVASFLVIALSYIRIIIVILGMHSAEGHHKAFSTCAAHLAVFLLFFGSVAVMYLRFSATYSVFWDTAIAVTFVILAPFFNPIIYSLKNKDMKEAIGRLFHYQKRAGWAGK
Sequence of OR6T1 N2D (as listed by the source): as the sequence (Q8NGN1 whole entry) above, with N2D counted along it
Sequence of OR6M1 R224C (as listed by the source, stated change not applied): as the sequence (Q8NGM8 whole entry) above, with R224C counted along it
Sequence of OR6K3 (as listed by the source): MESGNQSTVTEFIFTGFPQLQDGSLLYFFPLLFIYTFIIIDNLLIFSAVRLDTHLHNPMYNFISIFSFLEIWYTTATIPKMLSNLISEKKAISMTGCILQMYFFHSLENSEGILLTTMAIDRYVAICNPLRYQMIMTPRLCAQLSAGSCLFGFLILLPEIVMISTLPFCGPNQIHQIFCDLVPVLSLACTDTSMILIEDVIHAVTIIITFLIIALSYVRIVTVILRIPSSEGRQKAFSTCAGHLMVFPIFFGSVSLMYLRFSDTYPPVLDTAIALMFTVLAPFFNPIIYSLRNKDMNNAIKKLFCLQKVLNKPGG
Sequence of OR6K3 (Homo sapiens) (Q8NGY3 whole entry): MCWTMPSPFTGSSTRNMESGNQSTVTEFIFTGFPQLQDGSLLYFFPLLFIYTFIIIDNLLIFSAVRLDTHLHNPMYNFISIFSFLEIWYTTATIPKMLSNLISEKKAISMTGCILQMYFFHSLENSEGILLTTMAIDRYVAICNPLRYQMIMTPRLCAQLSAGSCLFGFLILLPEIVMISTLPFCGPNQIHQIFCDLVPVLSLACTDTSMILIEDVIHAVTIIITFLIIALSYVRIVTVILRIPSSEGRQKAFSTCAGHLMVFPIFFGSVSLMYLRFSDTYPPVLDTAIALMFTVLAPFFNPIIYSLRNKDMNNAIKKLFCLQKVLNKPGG
Sequence of OR6M1 T276K (as listed by the source, stated change not applied): as the sequence (Q8NGM8 whole entry) above, with T276K counted along it

Compound	odorant receptor agonist call (OR6C76 (Homo sapiens))	odorant receptor agonist call (OR6F1 (Homo sapiens))	odorant receptor agonist call (OR6J1 (Homo sapiens) [1])	odorant receptor agonist call (OR6K2 (Homo sapiens))	odorant receptor agonist call (OR6K3)	odorant receptor agonist call (OR6K6 (Homo sapiens))	odorant receptor agonist call (OR6M1 (Homo sapiens))	odorant receptor agonist call (OR6M1 R224C)	odorant receptor agonist call (OR6M1 T276K)	odorant receptor agonist call (OR6N1 (Homo sapiens))	odorant receptor agonist call (OR6N2 (Homo sapiens))	odorant receptor agonist call (OR6P1 (Homo sapiens))	odorant receptor agonist call (OR6Q1 (Homo sapiens))	odorant receptor agonist call (OR6S1 (Homo sapiens))	odorant receptor agonist call (OR6S1 T42I V156I)	odorant receptor agonist call (OR6T1 (Homo sapiens))	odorant receptor agonist call (OR6T1 N2D)	odorant receptor agonist call (OR6V1 (Homo sapiens))	odorant receptor agonist call (OR6J1 (Homo sapiens) [2])	odorant receptor agonist call (OR6K3 (Homo sapiens))
C=CCOC(=O)Cc1ccccc1	inactive	inactive	inactive	inactive	inactive	inactive	inactive	inactive	inactive	inactive	inactive	inactive	inactive	inactive	inactive	inactive	inactive	inactive		
Cc1c([N+](=O)[O-])c(C)c([N+](=O)[O-])c(C(C)(C)C)c1[N+](=O)[O-]	inactive	inactive		inactive		inactive	inactive			inactive	inactive	inactive	inactive	inactive		inactive		inactive	inactive	inactive
COc1ccc(C=O)cc1												active								
